Measured values as given in ChEMBL document CHEMBL1811802, “Synthesis and significant cytostatic activity of 7-hetaryl-7-deazaadenosines” (J Med Chem, 2011).

Assays:
[1] = Cytotoxicity against human U87MG cells after 3 days by MTT assay; assay type: functional, cell-based, U-87MG ATCC; conditions: U-87 MG, 72 h
C6 = test: Cytotoxicity against rat C6 cells after 3 days by MTT assay; assay type: functional, cell-based; conditions: C6, 72 h
HPAC = test: Cytotoxicity against human HPAC cells after 3 days by MTT assay; assay type: functional, cell-based; conditions: 72 h
MDA-MB-231 = test: Cytotoxicity against human MDA-MB-231 cells after 3 days by MTT assay; assay type: functional, cell-based; conditions: MDA-MB-231, 72 h
BJ = test: Cytotoxicity against human BJ cells after 3 days by MTT assay; assay type: cell-based; conditions: 72 h
MCF7 = test: Cytotoxicity against human MCF7 cells after 3 days by MTT assay; assay type: functional, cell-based; conditions: MCF7, 72 h
PC-3 [2] = test: Cytotoxicity against human PC3 cells after 3 days by MTT assay; assay type: functional, cell-based; conditions: PC-3, 72 h
LNCaP = test: Cytotoxicity against human LNCAP cells after 3 days by MTT assay; assay type: functional, cell-based; conditions: 72 h
K562 [3] = test: Cytotoxicity against human paclitaxel resistant K562 cells after 3 days by MTT assay; assay type: functional, cell-based; conditions: K562, 72 h
SK-OV-3 = test: Cytotoxicity against human SKOV3 cells after 3 days by MTT assay; assay type: functional, cell-based; conditions: SK-OV-3, 72 h
L1210 = test: Cytotoxicity against mouse L1210 cells after 3 days by MTT assay; assay type: functional, cell-based; conditions: L1210, 72 h
[4] = Cytotoxicity against human MES-SA cells after 3 days by MTT assay; assay type: functional, cell-based; conditions: 72 h
SK-N-AS = test: Cytotoxicity against human SK-N-AS cells after 3 days by MTT assay; assay type: functional, cell-based; conditions: 72 h
[5] = Cytotoxicity against human CEM-DNR-bulk cells after 3 days by MTT assay; assay type: functional, cell-based; conditions: 72 h
[6] = Cytotoxicity against human NCI-H146 cells after 3 days by MTT assay; assay type: functional, cell-based; conditions: NCI-H146, 72 h
HT-29 = test: Cytotoxicity against human HT-29 cells after 3 days by MTT assay; assay type: functional, cell-based; conditions: HT-29, 72 h
K562 [7] = test: Cytotoxicity against human K562 cells after 3 days by MTT assay; assay type: functional, cell-based; conditions: K562, 72 h
CT26 = test: Cytotoxicity against mouse CT26 cells after 3 days by MTT assay; assay type: functional, cell-based; conditions: CT26, 72 h
BV-173 = test: Cytotoxicity against human BV173 cells after 3 days by MTT assay; assay type: functional, cell-based; conditions: BV-173, 72 h
BT-549 [8] = test: Cytotoxicity against human BT549 cells after 3 days by MTT assay; assay type: functional, cell-based; conditions: BT-549, 72 h
HeLa = test: Cytotoxicity against human HeLa cells after 3 days by MTT assay; assay type: functional, cell-based; conditions: 72 h
HCT-116 [9] = test: Cytotoxicity against human HCT116 cells after 3 days by MTT assay; assay type: functional, cell-based; conditions: HCT-116, 72 h
SK-MEL-2 = test: Cytotoxicity against human SK-MEL-2 cells after 3 days by MTT assay; assay type: functional, cell-based; conditions: SK-MEL-2, 72 h
EL4 = test: Cytotoxicity against mouse EL4 cells after 3 days by MTT assay; assay type: functional, cell-based; conditions: EL4, 72 h
[10] = Cytotoxicity against mouse P388D1 cells after 3 days by MTT assay; assay type: functional, cell-based; conditions: P388D1, 72 h
A549 = test: Cytostatic activity against human A549 cells after 5 days by SRB assay; assay type: functional; conditions: A549, 120 h
How it was run: (§1)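 Cells seeded per line density, overnight at 37 °C; day-zero plate TCA-fixed. 5-fold serial dilutions added, 5-day incubation; TCA fixation, 0.057% SRB in 1% acetic acid 30 min, dye dissolved in 10 mM Tris pH 10.5, A500. Growth relative to day-zero and untreated; GIC50 from sigmoidal dose–response fit; mean of two independent experiments.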

PC-3 [11] = test: Cytostatic activity against human PC3 cells after 5 days by SRB assay; assay type: functional; conditions: PC-3, 120 h; how it was run: as §1
CCRF-CEM = test: Cytotoxicity against human CCRF-CEM cells after 3 days by XTT assay; assay type: functional, cell-based; conditions: 72 h
How it was run: (§2)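 Suspension-grown cell lines, 3-day compound incubation; viability read by XTT metabolic assay; IC50 averaged from four independent experiments.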

HL-60 = test: Cytotoxicity against human HL60 cells after 3 days by XTT assay; assay type: functional, cell-based; conditions: HL-60, 72 h; how it was run: as §2
[12] = Cytostatic activity against human Hs578 cells after 5 days by SRB assay; assay type: functional; conditions: Hs578, 120 h; how it was run: as §1
BT-549 [13] = test: Cytostatic activity against human BT549 cells after 5 days by SRB assay; assay type: functional; conditions: BT-549, 120 h; how it was run: as §1
DU-145 [14] = test: Cytostatic activity against human DU145 cells after 5 days by SRB assay; assay type: functional; conditions: DU-145, 120 h; how it was run: as §1
NCI-H23 = test: Cytostatic activity against human NCI-H23 cells after 5 days by SRB assay; assay type: functional; conditions: NCI-H23, 120 h; how it was run: as §1
HCT-116 [15] = test: Cytostatic activity against human HCT116 cells after 5 days by SRB assay; assay type: functional; conditions: HCT-116, 120 h; how it was run: as §1
Adenosine kinase = Adenosine kinase (Homo sapiens, UniProt P55263); test: Inhibition of human ADK using [3H]-adenosine by scintillation counting
Adenosine kinase, sequence (P55263 whole entry): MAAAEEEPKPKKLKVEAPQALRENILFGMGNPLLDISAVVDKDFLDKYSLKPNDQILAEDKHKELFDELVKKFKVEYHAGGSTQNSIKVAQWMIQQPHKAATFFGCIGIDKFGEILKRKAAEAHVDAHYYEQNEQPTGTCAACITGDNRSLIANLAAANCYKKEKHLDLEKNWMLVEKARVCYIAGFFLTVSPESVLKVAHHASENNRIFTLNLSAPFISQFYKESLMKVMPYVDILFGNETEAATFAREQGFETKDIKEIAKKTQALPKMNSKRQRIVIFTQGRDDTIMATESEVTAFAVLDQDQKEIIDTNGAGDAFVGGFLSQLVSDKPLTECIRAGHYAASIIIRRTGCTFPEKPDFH

[16] = Cytotoxicity against human HeLaS3 cells after 3 days by XTT assay; assay type: functional, cell-based; conditions: HeLa S3, 72 h; how it was run: as §2
MAT-Ly-Lu = test: Cytotoxicity against rat MAT-LyLu cells after 3 days by MTT assay; assay type: functional, cell-based; conditions: 72 h
MT4 = test: Cytostatic activity against human MT4 cells after 5 days by SRB assay; assay type: functional; conditions: MT4, 120 h
DU-145 [17] = test: Metabolic stability in human DU145 cells assessed as sodium ((2R,3S,4R,5R)-5-(4-amino-7H-pyrrolo[2,3-d]pyrimidin-7-yl)-3,4-dihydroxytetrahydrofuran-2-yl)methyl hydrogentriphosphate-NTP formation per million of cells at 10 uM after 6 hrs by LC/MS/MS analysis; assay type: ADME, cell-based; conditions: du-145, 6 h
How it was run: (§3)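 Du145 seeded at 60% confluence in MEM/10% FBS; next day exposed to 10 μM compound for 6 or 24 h. Cells trypsinized, extracted in 70% MeOH, dried, resuspended in 1 mM ammonium phosphate pH 8.5. Nucleoside, NMP and NTP quantified by ion-pairing (dimethylhexylamine) LC/MS/MS against untreated-cell-extract standard curves; pmol per million cells.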

HCT-15 = test: Cytostatic activity against human HCT15 cells after 5 days by SRB assay; assay type: functional; conditions: HCT-15, 120 h; how it was run: as §1
DU-145 [18] = test: Metabolic stability in human DU145 cells assessed as sodium ((2R,3S,4R,5R)-5-(4-amino-7H-pyrrolo[2,3-d]pyrimidin-7-yl)-3,4-dihydroxytetrahydrofuran-2-yl)methyl hydrogenphosphate-NMP formation per million of cells at 10 uM after 6 hrs by LC/MS/MS analysis; assay type: ADME, cell-based; conditions: du-145, 6 h; how it was run: as §3
DU-145 [19] = test: Metabolic stability in human DU145 cells assessed as sodium ((2R,3S,4R,5R)-5-(4-amino-7H-pyrrolo[2,3-d]pyrimidin-7-yl)-3,4-dihydroxytetrahydrofuran-2-yl)methyl hydrogentriphosphate-NTP formation per million of cells at 10 uM after 24 hrs by LC/MS/MS analysis; assay type: ADME, cell-based; conditions: du-145, 24 h; how it was run: as §3
DU-145 [20] = test: Metabolic stability in human DU145 cells assessed as sodium ((2R,3S,4R,5R)-5-(4-amino-7H-pyrrolo[2,3-d]pyrimidin-7-yl)-3,4-dihydroxytetrahydrofuran-2-yl)methyl hydrogenphosphate-NMP formation per million of cells at 10 uM after 24 hrs by LC/MS/MS analysis; assay type: ADME, cell-based; conditions: du-145, 24 h; how it was run: as §3
DU-145 [21] = test: Metabolic stability in human DU145 cells assessed as nucleoside formation per million of cells at 10 uM after 24 hrs by LC/MS/MS analysis; assay type: ADME, cell-based; conditions: du-145, 24 h; how it was run: as §3
DU-145 [22] = test: Metabolic stability in human DU145 cells assessed as nucleoside formation per million of cells at 10 uM after 6 hrs by LC/MS/MS analysis; assay type: ADME, cell-based; conditions: du-145, 6 h; how it was run: as §3

Nc1nc(Cl)nc2c1ncn2[C@H]1C[C@H](O)[C@@H](CO)O1 [CLADRIBINE]
IC50 [1]: > 10000 nM | IC50 (C6): 9070 nM | IC50 (HPAC): 9320 nM | IC50 (MDA-MB-231): > 10000 nM | IC50 (BJ): > 10000 nM | IC50 (MCF7): 2350 nM | IC50 (PC-3 [2]): 8280 nM | IC50 (LNCaP): > 10000 nM | IC50 (K562 [3]): 170 nM | IC50 (SK-OV-3): > 10000 nM | IC50 (L1210): 393 nM | IC50 [4]: 165 nM | IC50 (SK-N-AS): > 10000 nM | IC50 [5]: 352 nM | IC50 [6]: > 10000 nM | IC50 (HT-29): 9440 nM | IC50 (K562 [7]): 7690 nM | IC50 (CT26): 131 nM | IC50 (BV-173): 0.8 nM | IC50 (BT-549 [8]): 123 nM | IC50 (HeLa): > 10000 nM | IC50 (HCT-116 [9]): 9430 nM | IC50 (SK-MEL-2): > 10000 nM | IC50 (EL4): 848 nM | IC50 [10]: 285 nM

Nc1ncnc2c1c(-c1ccoc1)cn2[C@@H]1O[C@H](CO)[C@@H](O)[C@H]1O
IC50 [1]: > 10000 nM | GI50 (A549): 34 nM | IC50 (C6): > 10000 nM | IC50 (HPAC): 133 nM | GI50 (PC-3 [11]): 418 nM | IC50 (MDA-MB-231): 126 nM | IC50 (BJ): > 10000 nM | IC50 (MCF7): 9740 nM | IC50 (PC-3 [2]): > 10000 nM | IC50 (LNCaP): 112 nM | IC50 (K562 [3]): 147 nM | IC50 (CCRF-CEM): 70 nM | IC50 (SK-OV-3): > 10000 nM | IC50 (HL-60): 9060 nM | IC50 (L1210): 445 nM | IC50 [4]: 1330 nM | GI50 [12]: 21 nM | GI50 (BT-549 [13]): 28 nM | GI50 (DU-145 [14]): 330 nM | IC50 (SK-N-AS): > 10000 nM | GI50 (NCI-H23): 198 nM | IC50 [5]: 364 nM | IC50 [6]: > 10000 nM | IC50 (HT-29): 394 nM | GI50 (HCT-116 [15]): 15 nM | IC50 (K562 [7]): 200 nM | IC50 (Adenosine kinase): > 5000 nM | IC50 [16]: 20 nM | IC50 (CT26): 1670 nM | IC50 (MAT-Ly-Lu): 1860 nM | IC50 (BV-173): 68 nM | IC50 (BT-549 [8]): 452 nM | GI50 (MT4): 170 nM | IC50 (HeLa): 350 nM | IC50 (HCT-116 [9]): 425 nM | IC50 (SK-MEL-2): > 10000 nM | IC50 (EL4): > 10000 nM | IC50 [10]: 139 nM

Nc1ncnc2c1c(-c1ccccc1)cn2[C@@H]1O[C@H](CO)[C@@H](O)[C@H]1O
GI50 (A549): > 20000 nM | GI50 (PC-3 [11]): > 20000 nM | Stability (DU-145 [17]): 0.13 pmol | IC50 (CCRF-CEM): > 10000 nM | IC50 (HL-60): > 10000 nM | GI50 (HCT-15): > 20000 nM | GI50 [12]: > 20000 nM | GI50 (BT-549 [13]): > 20000 nM | GI50 (DU-145 [14]): > 20000 nM | GI50 (NCI-H23): > 20000 nM | Stability (DU-145 [18]): 6.23 pmol | GI50 (HCT-116 [15]): > 20000 nM | IC50 (Adenosine kinase): > 5000 nM | IC50 [16]: > 10000 nM | Stability (DU-145 [19]): 0.27 pmol | Stability (DU-145 [20]): 6.68 pmol | GI50 (MT4): > 20000 nM | Stability (DU-145 [21]): 68.8 pmol | Stability (DU-145 [22]): 32.91 pmol
